Results from ChEMBL document CHEMBL4043295, “Marbostat-100 Defines a New Class of Potent and Selective Antiinflammatory and Antirheumatic Histone Deacetylase 6 Inhibitors” (J Med Chem, 2018).
Calls of active or inactive are those of the source. The rule behind the calls is not given here.

Assays:
[1] = target: T1, Protein deacetylase HDAC6 (Homo sapiens) (UniProt Q9UBN7); conditions: 5 to 1000 nM
T1 sequence (whole entry): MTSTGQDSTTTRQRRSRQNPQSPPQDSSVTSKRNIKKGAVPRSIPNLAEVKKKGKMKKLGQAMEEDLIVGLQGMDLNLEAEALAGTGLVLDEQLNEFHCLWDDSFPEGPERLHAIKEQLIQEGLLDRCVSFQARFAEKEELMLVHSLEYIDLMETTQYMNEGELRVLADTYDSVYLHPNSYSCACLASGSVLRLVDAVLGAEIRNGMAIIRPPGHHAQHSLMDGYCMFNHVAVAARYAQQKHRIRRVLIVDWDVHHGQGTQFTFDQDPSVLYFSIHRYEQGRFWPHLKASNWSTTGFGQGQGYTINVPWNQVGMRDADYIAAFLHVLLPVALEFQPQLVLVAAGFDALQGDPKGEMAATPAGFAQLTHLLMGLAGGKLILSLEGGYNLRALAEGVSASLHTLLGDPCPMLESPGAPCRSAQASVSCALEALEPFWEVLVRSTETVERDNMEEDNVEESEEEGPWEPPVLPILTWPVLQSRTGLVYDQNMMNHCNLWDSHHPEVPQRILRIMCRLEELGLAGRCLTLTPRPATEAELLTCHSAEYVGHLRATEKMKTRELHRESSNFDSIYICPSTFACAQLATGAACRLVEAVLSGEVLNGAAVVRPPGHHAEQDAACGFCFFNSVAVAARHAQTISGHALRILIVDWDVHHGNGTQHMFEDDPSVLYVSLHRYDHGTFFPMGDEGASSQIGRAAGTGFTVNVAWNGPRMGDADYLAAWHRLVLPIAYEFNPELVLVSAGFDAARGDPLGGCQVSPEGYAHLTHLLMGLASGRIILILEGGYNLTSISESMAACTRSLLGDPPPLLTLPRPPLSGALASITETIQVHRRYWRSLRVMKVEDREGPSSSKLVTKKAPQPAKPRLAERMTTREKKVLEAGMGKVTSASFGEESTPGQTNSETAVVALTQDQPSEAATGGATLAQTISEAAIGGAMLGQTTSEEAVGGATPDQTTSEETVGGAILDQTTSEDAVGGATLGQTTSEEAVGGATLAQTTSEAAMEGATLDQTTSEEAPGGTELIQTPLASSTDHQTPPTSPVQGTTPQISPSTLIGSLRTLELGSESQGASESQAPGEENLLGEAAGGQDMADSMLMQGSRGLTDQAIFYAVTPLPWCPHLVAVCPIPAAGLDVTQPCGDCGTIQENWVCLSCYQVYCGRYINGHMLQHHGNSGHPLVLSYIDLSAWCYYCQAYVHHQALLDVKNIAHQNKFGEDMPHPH

Mus musculus [2] = assay: Antiarthritic activity in DBA/1J mouse collagen-induced arthritis model assessed as decrease in sign of synovial inflammation at 30 mg/kg, ip administered every morning for 12 to 14 days; format: functional, organism-based
How it was run: (§1)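 Collagen type II-induced arthritis in mice, treated at 30 mg/kg versus vehicle. Arthritic paws were assessed histologically for synovial inflammation, cellular invasion, cartilage degradation and bone erosion.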

[3] = target: T1, Protein deacetylase HDAC6 (Homo sapiens); conditions: 50 nM
Mus musculus [4] = assay: Antiarthritic activity in DBA/1J mouse collagen-induced arthritis model assessed as decrease in clinical scores at 30 mg/kg, ip administered every morning for 12 to 14 days measured during compound dosing relative to vehicle-treated control; format: functional; set-up: scale not given: the % may be the effect or the level left
How it was run: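 Collagen type II-induced arthritis in mice, treated at 30 mg/kg versus vehicle. Clinical arthritis score and paw swelling were followed over time from the start of treatment until the end of the experiment.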

Histone deacetylase 8 = target: T2, Histone deacetylase 8 (Homo sapiens, UniProt Q9BY41); assay: Inhibition of recombinant human C-terminal His-tagged HDAC8 (1 to 377 residues) expressed in baculovirus-infected insect cells using RHK(Ac)K(Ac)AMC as substrate after 60 mins by fluorimeter
T2 sequence (Q9BY41 whole entry): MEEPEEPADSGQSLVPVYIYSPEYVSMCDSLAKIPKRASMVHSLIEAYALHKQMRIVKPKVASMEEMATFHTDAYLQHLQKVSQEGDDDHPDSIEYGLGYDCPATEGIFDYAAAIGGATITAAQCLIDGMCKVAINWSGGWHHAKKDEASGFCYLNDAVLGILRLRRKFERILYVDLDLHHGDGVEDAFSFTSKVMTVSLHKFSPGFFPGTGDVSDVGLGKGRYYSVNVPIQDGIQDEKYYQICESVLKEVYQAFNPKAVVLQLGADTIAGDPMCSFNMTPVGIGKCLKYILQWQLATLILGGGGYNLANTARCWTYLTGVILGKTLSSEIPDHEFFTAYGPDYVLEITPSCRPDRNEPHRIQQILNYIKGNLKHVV

Histone deacetylase 4 = Histone deacetylase 4 (Homo sapiens, UniProt P56524); assay: Inhibition of recombinant human C-terminal GST-tagged HDAC4 expressed in baculovirus-infected insect cells using Boc-Lys(TFA)-AMC as substrate by fluorimeter
Histone deacetylase 2 = Histone deacetylase 2 (Homo sapiens, UniProt Q92769); assay: Inhibition of full length recombinant human C-terminal GST-tagged HDAC2 expressed in baculovirus-infected insect cells using RHKK(Ac)AMC as substrate after 60 mins by fluorimeter
[5] = target: T1, Protein deacetylase HDAC6 (Homo sapiens); conditions: 50 nM; remark: listed apart in the source
Mus musculus [6] = assay: Toxicity in DBA/1J mouse collagen-induced arthritis model assessed as effect on red blood cell count at 30 mg/kg, ip administered every morning for 12 to 14 days measured post last dose relative to vehicle-treated control; format: organism-based; conditions: in vivo
Jurkat = assay: Cell cycle arrest in human Jurkat cells at 5 to 1000 nM after 24 hrs by propidium iodide staining-based flow cytometric method; format: functional
Mus musculus [7] = assay: Antiarthritic activity in DBA/1J mouse collagen-induced arthritis model assessed as decrease in degradation of cartilage at 30 mg/kg, ip administered every morning for 12 to 14 days; format: functional, organism-based
How it was run: as §1

Mus musculus [8] = assay: In vivo inhibition of HDAC6 in DBA/1J mouse assessed as induction of tubulin acetylation in kidney at 0.6 mg […] by Western blot method; format: functional, organism-based
How it was run: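 Male DBA/1J mice received 0.6 mg inhibitor; organs were collected 2.5 h later and stored at −80 °C. Liver and kidney lysates were immunoblotted for acetylated tubulin and compared with untreated controls. Representative of at least two experiments.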

Mus musculus [9] = assay: Antiarthritic activity in DBA/1J mouse collagen-induced arthritis model assessed as reduction of articular bone erosion in arthritic hind paw at 30 mg/kg, ip administered every morning for 12 to 14 days measured post last dose by microCT method relative to vehicle-treated control; format: functional, organism-based
PBMC = assay: Induction of apoptosis in human PBMC at 50 to 1000 nM after 24 hrs by Annexin V/propidium iodide staining-based flow cytometric method; format: cell-based; conditions: 1 µM

Chain of Histone deacetylase 2 (Q92769 whole entry): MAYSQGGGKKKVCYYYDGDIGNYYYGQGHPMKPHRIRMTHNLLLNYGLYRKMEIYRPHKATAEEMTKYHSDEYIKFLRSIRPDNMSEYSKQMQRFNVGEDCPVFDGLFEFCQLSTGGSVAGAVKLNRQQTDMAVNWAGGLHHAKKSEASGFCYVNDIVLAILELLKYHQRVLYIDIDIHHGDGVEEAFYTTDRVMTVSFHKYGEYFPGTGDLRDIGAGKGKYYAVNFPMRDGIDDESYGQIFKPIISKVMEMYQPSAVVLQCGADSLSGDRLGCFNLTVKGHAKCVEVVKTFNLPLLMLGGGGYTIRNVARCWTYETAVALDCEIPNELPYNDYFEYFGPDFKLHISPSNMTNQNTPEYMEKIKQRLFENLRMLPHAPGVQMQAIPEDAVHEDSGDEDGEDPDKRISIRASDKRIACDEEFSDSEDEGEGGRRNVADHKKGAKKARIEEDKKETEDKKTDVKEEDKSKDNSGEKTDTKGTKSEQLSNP
Chain of Histone deacetylase 4 (P56524 whole entry): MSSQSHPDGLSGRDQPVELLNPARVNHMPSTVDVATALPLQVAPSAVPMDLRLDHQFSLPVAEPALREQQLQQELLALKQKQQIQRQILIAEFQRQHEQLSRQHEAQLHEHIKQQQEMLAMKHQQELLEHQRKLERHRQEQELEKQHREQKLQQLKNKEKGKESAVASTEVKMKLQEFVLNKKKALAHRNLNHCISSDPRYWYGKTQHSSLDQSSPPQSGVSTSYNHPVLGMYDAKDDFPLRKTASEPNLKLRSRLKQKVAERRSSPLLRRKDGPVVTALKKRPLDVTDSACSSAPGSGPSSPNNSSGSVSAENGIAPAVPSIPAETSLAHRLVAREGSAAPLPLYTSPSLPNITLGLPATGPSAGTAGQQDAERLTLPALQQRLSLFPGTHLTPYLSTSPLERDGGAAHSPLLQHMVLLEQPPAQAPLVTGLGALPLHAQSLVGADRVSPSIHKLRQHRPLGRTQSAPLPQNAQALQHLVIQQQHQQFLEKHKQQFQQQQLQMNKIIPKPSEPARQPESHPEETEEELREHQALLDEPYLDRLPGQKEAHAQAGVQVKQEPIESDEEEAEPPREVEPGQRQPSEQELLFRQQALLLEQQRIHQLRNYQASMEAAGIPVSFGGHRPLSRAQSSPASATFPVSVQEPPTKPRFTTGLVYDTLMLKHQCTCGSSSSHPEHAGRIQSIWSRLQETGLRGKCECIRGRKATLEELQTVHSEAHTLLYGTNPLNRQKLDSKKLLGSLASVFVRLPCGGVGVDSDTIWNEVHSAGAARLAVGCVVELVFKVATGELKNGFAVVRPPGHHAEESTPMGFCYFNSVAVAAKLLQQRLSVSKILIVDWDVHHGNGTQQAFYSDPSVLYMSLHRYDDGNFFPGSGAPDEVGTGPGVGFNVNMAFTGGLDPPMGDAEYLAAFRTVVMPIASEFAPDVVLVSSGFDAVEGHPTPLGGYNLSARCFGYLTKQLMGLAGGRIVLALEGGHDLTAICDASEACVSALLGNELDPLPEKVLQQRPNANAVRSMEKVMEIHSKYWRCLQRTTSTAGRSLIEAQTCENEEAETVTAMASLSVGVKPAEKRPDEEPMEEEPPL

inhibition [1]: Active
inhibition [3]: Active
Ki (Histone deacetylase 8): 173 nM
Ki (Histone deacetylase 4): 1820 nM
Ki (Histone deacetylase 2): 774 nM
inhibition [5]: Active
Compound: CN1C(=O)C2CN(Cc3c2c2ccccc2n3Cc2ccc(C(=O)NO)cc2)C1=O (centres undefined)
Activity (Mus musculus [2]): Active
Activity (Mus musculus [4]): 25%
Activity (Mus musculus [6]): Non-Toxic
Activity (Jurkat): inactive
Activity (Mus musculus [7]): Active
inhibition (Mus musculus [8]): Active
Activity (Mus musculus [9]): Active
Activity (PBMC): Non-Toxic
